Laboratory results: ChEMBL document CHEMBL4715928, “Discovery of Dipeptides as Potent Botulinum Neurotoxin A Light-Chain Inhibitors” (ACS Med Chem Lett, 2021)

Legend:
[1] = system: Clostridium botulinum; assay: Zinc chelating activity mediated inhibition of Clostridium botulinum BoNT/A LC activity at 15 uM using SNAPtide as substrate measured for 10 mins by FRET assay relative to control
Method in brief: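 Recombinant BoNT/A light chain at 20 nM, 8 μM SNAPtide FRET substrate, each dipeptide tested at 15 μM. Reactions were run in triplicate, and percent inhibition is the mean of the three.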

[2] = Zinc chelating activity mediated inhibition of Clostridium botulinum BoNT/A LC activity using SNAPtide as substrate measured for 10 mins by FRET assay
Method in brief: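 BoNT/A light chain at 20 nM was incubated with 8 μM SNAPtide substrate across a range of dipeptide concentrations. IC50 values were derived from the concentration series.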

**Q.** For `CC[C@H](C)[C@H](NS(=O)(=O)c1ccc(-c2ccc(Cl)cc2)cc1)C(=O)N[C@@H](C(=O)NO)[C@@H](C)CC`, which inhibition [1] is on record?
**A.** 57%

**Q.** With `CC[C@H](C)[C@H](NS(=O)(=O)c1cc(Cl)cc(Cl)c1)C(=O)N[C@@H](CC(C)C)C(=O)NO` as the compound, how does the IC50 [2] read?
**A.** 150 nM

**Q.** With `CCC[C@H](NC(=O)[C@H](Cc1ccccc1)NS(=O)(=O)c1cc(Cl)cc(Cl)c1)C(=O)NO` as the compound, how does the IC50 [2] read?
**A.** 43 nM

**Q.** With `CC[C@H](C)[C@@H](NC(=O)[C@H](NS(=O)(=O)c1ccc(-c2ccc(Cl)cc2)cc1)[C@@H](C)CC)C(=O)NO` as the compound, how does the inhibition [1] read?
**A.** 48%

**Q.** With `CC[C@H](C)[C@H](NC(=O)C(C)(C)NS(=O)(=O)c1ccc(-c2ccc(Cl)cc2)cc1)C(=O)NO` as the compound, how does the inhibition [1] read?
**A.** 84%

**Q.** For `CC[C@H](C)[C@H](NC(=O)[C@@H](NS(=O)(=O)c1ccc(-c2ccc(Cl)cc2)cc1)[C@@H](C)CC)C(=O)NO`, which inhibition [1] is on record?
**A.** 85%

**Q.** With `CC[C@H](C)[C@H](NC(=O)[C@H](Cc1ccccc1)NS(=O)(=O)c1ccc(C2CCCCC2)cc1)C(=O)NO` as the compound, how does the inhibition [1] read?
**A.** 57%

**Q.** With `CC[C@H](C)[C@@H](NS(=O)(=O)c1ccc(-c2ccc(Cl)cc2)cc1)C(=O)N[C@@H](Cc1ccccc1)C(=O)NO` as the compound, how does the inhibition [1] read?
**A.** 62%

**Q.** Which inhibition [1] does the source give for `CC[C@H](C)[C@H](NC(=O)[C@H](Cc1ccccc1)NS(=O)(=O)c1ccc(Cl)cc1)C(=O)NO` here?
**A.** 77%

**Q.** Which inhibition [1] does the source give for `CC[C@H](C)[C@H](NC(=O)[C@H](Cc1ccccc1)NS(=O)(=O)c1cccc(Cl)c1)C(=O)NO` here?
**A.** 79%

**Q.** For `CC[C@H](C)[C@H](NC(=O)[C@@H](NS(=O)(=O)c1cc(Cl)cc(Cl)c1)C(C)C)C(=O)NO`, which IC50 [2] is on record?
**A.** 69 nM

**Q.** For `CC[C@H](C)[C@H](NC(=O)[C@H](C)NS(=O)(=O)c1ccc(-c2ccc(Cl)cc2)cc1)C(=O)NO`, which inhibition [1] is on record?
**A.** 31%

**Q.** With `CCC[C@H](NC(=O)[C@@H](NS(=O)(=O)c1cc(Cl)cc(Cl)c1)[C@@H](C)CC)C(=O)NO` as the compound, how does the IC50 [2] read?
**A.** 89 nM

**Q.** For `CC[C@H](C)[C@H](NS(=O)(=O)c1ccc(-c2ccc(Cl)cc2)cc1)C(=O)NCC(=O)NO`, which inhibition [1] is on record?
**A.** 18%

**Q.** Which inhibition [1] does the source give for `CC[C@H](C)[C@H](NS(=O)(=O)c1ccc(-c2ccc(Cl)cc2)cc1)C(=O)N[C@@H](Cc1ccccc1)C(=O)NO` here?
**A.** 44%

**Q.** For `CC[C@H](C)[C@H](NC(=O)[C@H](Cc1ccccc1)NS(=O)(=O)c1ccc(Br)cc1)C(=O)NO`, which inhibition [1] is on record?
**A.** 87%

**Q.** Which inhibition [1] does the source give for `CC[C@H](C)[C@H](NC(=O)[C@H](Cc1ccccc1)NS(=O)(=O)c1ccc(-c2ccccc2)cc1)C(=O)NO` here?
**A.** 77%

**Q.** For `CC[C@H](C)[C@H](NS(=O)(=O)c1ccc(-c2ccc(Cl)cc2)cc1)C(=O)NCCC(=O)NO`, which inhibition [1] is on record?
**A.** 62%

**Q.** For `CC[C@H](C)[C@H](NS(=O)(=O)c1ccc(-c2ccc(Cl)cc2)cc1)C(=O)NC(C)(C)C(=O)NO`, which inhibition [1] is on record?
**A.** 11%

**Q.** Which inhibition [1] does the source give for `CC[C@H](C)[C@H](NC(=O)[C@H](NS(=O)(=O)c1ccc(-c2ccc(Cl)cc2)cc1)[C@@H](C)CC)C(=O)NO` here?
**A.** 69%

**Q.** For `CCOc1ccc(S(=O)(=O)N[C@@H](Cc2ccccc2)C(=O)N[C@H](C(=O)NO)[C@@H](C)CC)cc1OCC`, which inhibition [1] is on record?
**A.** 22%

**Q.** With `CC[C@H](C)[C@H](NC(=O)[C@H](Cc1ccccc1)NS(=O)(=O)c1cccc(C(C)(C)C)c1)C(=O)NO` as the compound, how does the inhibition [1] read?
**A.** 93%

**Q.** For `CC[C@H](C)[C@H](NC(=O)[C@H](Cc1ccccc1)NS(=O)(=O)c1c(Cl)cccc1Cl)C(=O)NO`, which inhibition [1] is on record?
**A.** 83%

**Q.** Which inhibition [1] does the source give for `CC[C@H](C)[C@H](NC(=O)[C@@H](Cc1ccccc1)NS(=O)(=O)c1ccc(-c2ccc(Cl)cc2)cc1)C(=O)NO` here?
**A.** 41%

**Q.** With `CC[C@H](C)[C@H](NC(=O)[C@H](Cc1ccccc1)NS(=O)(=O)c1ccccc1)C(=O)NO` as the compound, how does the inhibition [1] read?
**A.** 52%

**Q.** For `CC[C@H](C)[C@@H](NC(=O)[C@@H](Cc1ccccc1)NS(=O)(=O)c1ccc(-c2ccc(Cl)cc2)cc1)C(=O)NO`, which inhibition [1] is on record?
**A.** 63%

**Q.** Which IC50 [2] does the source give for `CC[C@H](C)[C@H](NC(=O)[C@@H](NS(=O)(=O)c1ccc(-c2ccc(Cl)cc2)cc1)C(C)C)C(=O)NO` here?
**A.** 2900 nM

**Q.** With `CC[C@H](C)[C@H](NC(=O)[C@H](Cc1ccccc1)NS(=O)(=O)c1ccc(-c2ccc(Cl)cc2)cc1)C(=O)NO` as the compound, how does the IC50 [2] read?
**A.** 2400 nM

**Q.** And the inhibition [1]?
**A.** 100%

**Q.** With `CC(C)[C@H](NC(=O)[C@H](Cc1ccccc1)NS(=O)(=O)c1cc(Cl)cc(Cl)c1)C(=O)NO` as the compound, how does the IC50 [2] read?
**A.** 21 nM

**Q.** With `CCC[C@H](NC(=O)[C@@H](NS(=O)(=O)c1ccc(-c2ccc(Cl)cc2)cc1)[C@@H](C)CC)C(=O)NO` as the compound, how does the IC50 [2] read?
**A.** 1000 nM

**Q.** For `CC[C@H](C)[C@H](NS(=O)(=O)c1ccc(-c2ccc(Cl)cc2)cc1)C(=O)N[C@@H](C)C(=O)NO`, which inhibition [1] is on record?
**A.** 55%

**Q.** With `CC[C@H](C)[C@H](NC(=O)[C@H](CC(C)C)NS(=O)(=O)c1ccc(-c2ccc(Cl)cc2)cc1)C(=O)NO` as the compound, how does the inhibition [1] read?
**A.** 100%

**Q.** Which IC50 [2] does the source give for `CC[C@H](C)[C@H](NC(=O)[C@H](Cc1ccccc1)NS(=O)(=O)c1cc(Cl)cc(Cl)c1)C(=O)NO` here?
**A.** 150 nM

**Q.** And the inhibition [1]?
**A.** 100%
